Published values gathered from unrelated publications.
Lines come from different studies, so protocols differ.
Medium: plasma

| SMILES | host | route | dose | setting | AUC(0-t) |
| --- | --- | --- | --- | --- | --- |
| C[C@@H](Oc1ccc(S(C)(=O)=O)cc1C(=O)N1C[C@@H]2C[C@]2(c2cc(C(F)(F)F)on2)C1)C(F)(F)F | human | oral | 10 mg | single dose, fed | 1.81 µM·h |
| C=CC(=O)NC1CCN(c2ncc3ncnc(Nc4ccc(Oc5ccc6c(c5)ncn6C)c(C)c4)c3n2)CC1 | male human | intravenous | 100 µg | healthy volunteers | 0.00262 µM·h |
| CC(=O)N(C)[C@H]1CCN(C(=O)c2cnc3c(c2)C[C@](C)(c2ccc(F)cc2)N3)C1 | male human | oral | 30 mg | multiple doses, once daily | 3.42 µM·h |
| COc1ccc(-c2c(Nc3ccccn3)[nH]c3c(C4=CCCCC4)c(-c4ccccc4)nn3c2=O)cc1 | human | oral | 100 mg once daily | multiple doses, steady state, patients | 66300 ng·h/mL |
| CC(=O)O[C@H]1C(=O)[C@@]2(C)[C@H]([C@H](OC(=O)c3ccccc3)[C@]3(O)C[C@H](OC(=O)[C@H](O)[C@@H](NC(=O)c4ccccc4)c4ccccc4)C(C)=C1C3(C)C)[C@]1(OC(C)=O)CO[C@@H]1C[C@@H]2O | human | intravenous | 80 mg/m² |  | 3.25 µM·h |
| COc1ccc2c(c1)CN(C(=O)CCN1CCC(Cc3ccccc3)CC1)CC[S@@+]2[O-] | male human | intravenous | 0.05 mg/kg | healthy volunteers | 241 ng·h/mL |
| OC[C@H]1O[C@@H](c2cc(Cc3ccc(C4CC4)cc3)c(Cl)c3c2CCO3)[C@H](O)[C@@H](O)[C@@H]1O | human | oral | 0.3 mg | single dose, fed | 24.6 ng·h/mL |
| CC(C)n1c(C2CCNCC2)nc2c([N+](=O)[O-])c(Br)c(Br)cc21 | human | oral | 25 mg | patients | 152 ng·h/mL |
